Results as given in ChEMBL document CHEMBL1641402, “Use of experimental design for the optimization of the production of new secondary metabolites by two Penicillium species” (J Nat Prod, 2010).
The source made the active and inactive calls. The calls are words filed in the database; no cut-off is given here.

Experiments:
[1] = system: Mycobacterium tuberculosis; assay: Antimycobacterial activity against Mycobacterium tuberculosis H37Rv; assay type: functional, organism-based
[2] = system: Pseudomonas aeruginosa; assay: Antimicrobial activity against Pseudomonas aeruginosa after 24 hrs by broth micro dilution method; assay type: functional
Outline: (§1)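 Broth microdilution per NCCLS guidelines: 2-fold serial dilutions in RPMI-1640 buffered to pH 7.5 with 0.165 M MOPS, final 0.5–128 µg/mL. Inocula from 24 h tryptic soy agar cultures at 37 °C, final 10^3/10^4 cells per mL. Kanamycin and polymyxin B as controls. Incubated 24 h at 37 °C, OD 600 nm; MIC is lowest concentration giving complete (90%) growth inhibition.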

[3] = system: Escherichia coli; assay: Antimicrobial activity against Escherichia coli after 24 hrs by broth micro dilution method; assay type: functional; outline: as §1
[4] = system: Candida albicans; assay: Antimicrobial activity against Candida albicans at 40 ug/disk; assay type: functional, organism-based
[5] = system: Staphylococcus aureus; assay: Antimicrobial activity against Staphylococcus aureus after 24 hrs by broth micro dilution method; assay type: functional; outline: as §1
[6] = (§2) Cytotoxicity against human HTB-129 cells after 72 hrs by MTT assay; assay type: functional, cell-based; conditions: HTB-129, 72 h
Outline: (§3)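 HTB-129 breast carcinoma cells kept in Leibovitz's L-15 with 2 mM L-glutamine, insulin 0.01 mg/mL, 10% FBS, penicillin/streptomycin, 37 °C in air. Seeded at 1 × 10^5 cells/mL, 24 h before dosing. Compounds in DMSO, serially diluted in medium from 200 to 1.76 µg/mL. Exposure 72 h, then MTT 3 h, DMSO solubilization, read at 570 nm. Viability as percent of untreated controls; IC50 fitted.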

[7] = system: Candida albicans; assay: Antimicrobial activity against Candida albicans at 8 ug/disk; assay type: functional; conditions: read-out: IZ
[8] = system: HTB-129; assay: as §2; assay type: functional, cell-based; outline: as §3

SMILES	inhibition [1]	MIC [2] [µg/mL]	MIC [3] [µg/mL]	inhibition [4]	MIC [5] [µg/mL]	IC50 [6] [µM]	inhibition [2]	inhibition [3]	inhibition [5]	inhibition [8]	other results
C=CC(C)(C)[C@]12C=C(OC)C(=O)N3/C(=C/c4c[nH]cn4)C(=O)N[C@@]31N(OC)c1ccccc12	inactive										
CC1(C)CC(=O)c2c(ccc3c2NC(=O)[C@]32C[C@@]3([N+](=O)[O-])CN4CCC[C@@H]4C[C@@H]3C2(C)C)O1.O=C(O)C(F)(F)F [CITRINALINE B]		> 32	> 32	inactive	> 32	194					
CC1(C)CC(=O)c2c(ccc3c2NC(=O)[C@]32C[C@@]3([N+](=O)[O-])CN4CCC[C@H]4C[C@@H]3C2(C)C)O1.O=C(O)C(F)(F)F [CITRINALIN A]		> 32	> 32	inactive	> 32	174					
C[C@@H]1[C@H](O)[C@@H](C)/C=C/C=C/C=C/C=C/C=C/C=C/C=C/[C@H](O[C@@H]2O[C@H](C)[C@@H](O)[C@H](N)[C@@H]2O)C[C@@H]2O[C@](O)(C[C@@H](O)C[C@@H](O)[C@H](O)CC[C@@H](O)C[C@@H](O)CC(=O)O[C@H]1C)C[C@H](O)[C@H]2C(=O)O [AMPHOTERICIN B]											zone of inhibition at 8 µg/disc [7]: 20 mm
COc1ccc2c3c1C(=O)CC(C)(C)N3C(=O)[C@@]21C[C@]2([N+](=O)[O-])CN3CCC[C@@H]3C[C@H]2C1(C)C	inactive						inactive	inactive	inactive	inactive	
COc1ccc2c3c1C(=O)CC(C)(C)N3C(=O)[C@@]21C[C@@]2([N+](=O)[O-])CN3CCC[C@@H]3C[C@H]2C1(C)C	inactive						inactive	inactive	inactive	inactive	
